Screens: PubChem BioAssay, Johns Hopkins Ion Channel Center
KCNQ1 pot = potentiators or activators of KCNQ1 channel, primary screen, cell-based, thallium flux, high-throughput. CHO-K1 KCNQ1, thallium flux FluxOR fluorescence; stronger effect = higher value. B-score at 10 µM. actives 0.35% (n = 310,000);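 active means fluorescence ratio B-score, a plate-corrected score, at least three library SD, with initial intensity B-score within 5 SD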
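assay system = CHO-K1 cells stably expressing KCNQ1 | medium = assay buffer, equal DMSO in all wells | timing = 37 °C overnight plating, 90-min dark dye load, 20-min compound pretreatment | measured by = kinetic FluxOR thallium fluorescence, 10-s 1-Hz baseline, 110-s post-stimulus read | measure = fluorescence change relative to baseline, converted to B score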
KCNQ1 block = inhibitors of human KCNQ1 channel, primary screen, cell-based, thallium flux, high-throughput. Potassium voltage-gated channel subfamily KQT member 1 (Homo sapiens), P51787. CHO-K1 KCNQ1, FluxOR thallium flux fluorescence; stronger effect = higher value. B-score at 10 µM. actives 1.3% (n = 310,000);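 active means compounds whose thallium flux B-score, printed positive for inhibition, exceeds three library SD while starting fluorescence stays within three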;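 further: channel opened by potassium depolarization with thallium stimulus after 20 min compound exposure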
KCNK9 inh = KCNK9 potassium channel inhibitors, primary screen, HEK293 cells, thallium flux | AID 488922, 2010 | FluxOR thallium flux fluorescence; stronger effect = lower value | actives 1.2% (n = 310,000) | B-score at 10 µM | Potassium channel subfamily K member 9 (Homo sapiens), Q9NPC2;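 active means ratio B-score over 3 SD below the library mean, with starting fluorescence within 5 SD of its mean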;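 further: negative B-score means less thallium flux so channel inhibition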
hERG protect = hERG rescue from dofetilide block, primary screen, cell-based, CHO-hERG, FluxOR thallium flux, dofetilide IC70; activation (rescue from dofetilide block), less the hit threshold, % at 10 µM; Voltage-gated inwardly rectifying potassium channel KCNH2 (Homo sapiens), Q12809; actives 0.51% (n = 310,000); dofetilide IC70 present; AID 1511, 2009;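 active means activation above the mean of controls blocked by dofetilide plus 5 SD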;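 further: thallium influx through hERG after potassium depolarization seen as dye fluorescence rise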
Target sequence (Q12809 whole entry, looked up): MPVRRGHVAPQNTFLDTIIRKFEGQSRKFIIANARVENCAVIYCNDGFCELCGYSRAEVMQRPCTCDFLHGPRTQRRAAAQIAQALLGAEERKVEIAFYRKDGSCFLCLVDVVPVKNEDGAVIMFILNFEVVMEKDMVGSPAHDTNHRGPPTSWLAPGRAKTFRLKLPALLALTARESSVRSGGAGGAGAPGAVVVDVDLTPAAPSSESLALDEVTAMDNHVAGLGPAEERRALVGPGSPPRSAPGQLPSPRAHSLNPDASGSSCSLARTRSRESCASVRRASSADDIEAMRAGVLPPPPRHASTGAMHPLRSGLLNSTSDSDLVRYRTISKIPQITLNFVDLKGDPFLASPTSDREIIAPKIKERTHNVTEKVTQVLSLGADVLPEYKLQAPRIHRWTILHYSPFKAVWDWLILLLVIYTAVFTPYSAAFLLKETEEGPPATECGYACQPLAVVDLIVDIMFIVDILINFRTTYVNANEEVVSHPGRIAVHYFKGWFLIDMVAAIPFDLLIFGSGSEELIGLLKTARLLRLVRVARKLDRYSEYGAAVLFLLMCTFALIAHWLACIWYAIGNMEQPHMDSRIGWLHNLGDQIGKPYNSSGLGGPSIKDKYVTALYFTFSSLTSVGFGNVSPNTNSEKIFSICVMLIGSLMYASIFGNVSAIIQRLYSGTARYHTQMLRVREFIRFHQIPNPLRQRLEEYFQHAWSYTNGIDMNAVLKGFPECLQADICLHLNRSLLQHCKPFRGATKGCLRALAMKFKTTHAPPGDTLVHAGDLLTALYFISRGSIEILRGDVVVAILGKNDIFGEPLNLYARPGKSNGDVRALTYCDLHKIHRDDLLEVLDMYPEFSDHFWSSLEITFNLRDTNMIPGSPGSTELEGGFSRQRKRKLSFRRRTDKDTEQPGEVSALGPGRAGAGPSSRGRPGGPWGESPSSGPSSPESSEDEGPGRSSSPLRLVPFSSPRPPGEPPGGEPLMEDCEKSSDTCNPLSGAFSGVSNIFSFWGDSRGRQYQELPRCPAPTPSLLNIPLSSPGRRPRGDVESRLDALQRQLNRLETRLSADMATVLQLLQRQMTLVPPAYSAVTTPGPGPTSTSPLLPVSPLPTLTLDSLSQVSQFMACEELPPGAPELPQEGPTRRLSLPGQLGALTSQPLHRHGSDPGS
KCNK3 block = human KCNK3 channel inhibitors, primary screen, CHO cells, FluxOR thallium flux, B-score; FluxOR fluorescence; stronger effect = lower value; B-score at 10 µM; actives 0.84% (n = 340,000); AID 602410, 2012;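 active means B-score under library mean minus 4 SD, starting fluorescence ratio at most library mean plus 5 SD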;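 further: more negative B-score means stronger inhibition of thallium flux through KCNK3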
KCNK3 confirm = retest of human KCNK3 channel inhibitors, confirmation, CHO cells, FluxOR thallium flux, triplicate | FluxOR fluorescence; 0% buffer, 100% carvedilol maximal block | shares compounds with KCNK3 block | ratio percent of control, % at 10 µM | AID 651638, 2012 | actives 99% (n = 2,400);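 active means ratio percent of control, averaged over triplicates, above buffer control mean plus 5 SD, cut at about 64% in these data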;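 further: ratio is the fluorescence rise from min to max over baseline after thallium stimulus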
KCNK3 noninduced = thallium flux inhibition in non-induced cells, primary screen, counter-screen for KCNK3 inhibitor project, cell-based, non-induced KCNK3 line, FluxOR thallium, triplicate; thallium flux ratio (lower = more inhibition) at 10 µM; shares compounds with KCNK3 block; actives 40% (n = 2,400); non-induced KCNK3 parental cells; stronger effect = lower value;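 active means thallium flux ratio, averaged over three wells, more than 5 SD below the buffer control mean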;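 further: host cells are CHO cells without KCNK3 induction; ratio is peak minus trough fluorescence over baseline then normalized to buffer controls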
* marks the source's active call; other numbers are inactive results; i = inactive; / = not tested or not shown. This is a sample that favours compounds with a hit; in the whole collection about 3.1% have one here.

SMILES	KCNQ1 pot	KCNQ1 block	KCNK9 inh	hERG protect	KCNK3 block	KCNK3 confirm	KCNK3 noninduced
CSc1ccc(CNC(=O)CCn2ccc3cc(S(=O)(=O)N4CCCC4)ccc32)cc1	i	i	i	-5	-9.9*	119*	0.16*
COc1ccc2c(c1)c(CC(=O)NCc1cc([N+](=O)[O-])ccc1O)c(C)n2C(=O)c1ccc(Cl)cc1	i	11*	i	-23	-13*	135*	0.11*
Cn1c(SCC(=O)NC2CCCC2)nnc1C(F)(F)F	/	/	/	/	i	/	/
CC(=O)Nc1nc(C(=O)O)cs1	i	i	i	-6	i	/	/
CC(=O)c1cnn(-c2ccccc2)c1C	i	i	i	0	i	/	/
CC[C@]12c3[nH]c4cc(CCC(=O)N(C)C)ccc4c3CCN1C(=O)[C@@H](CC(=O)NCc1ccco1)C[C@@H]2C(=O)N1CCN(C(=O)C2CC2)CC1	/	/	/	/	i	/	/
COc1ccc(CCN(C)C(=O)COc2ccc(C(=O)c3ccccc3)cc2)cc1OC	i	i	i	-10	i	/	/
CC(=O)Nc1cc(C(=O)OC(C(=O)c2ccccc2)c2ccccc2)ccc1C (stereo not given)	i	i	i	-19	-10*	79*	i
COc1ccc(-c2cc(C(=O)Nc3ccccc3N3CCOCC3)c3ccccc3n2)cc1OC	i	i	i	-19	-8.7*	95*	0.13*
Cc1cc(NC(=O)c2cc(C(C)C)on2)nn1Cc1ccc(Cl)cc1	i	i	i	-11	-9.5*	105*	i
CCCCNc1oc(-c2cccs2)nc1S(=O)(=O)c1ccccc1	i	i	i	-10	-9.5*	127*	0.13*
CCn1c(SCc2cccc(OC)c2)nc2ccccc2c1=O	i	i	i	-15	-10*	128*	0.13*
CNc1ncc(C(=O)c2ccc(Br)cc2)s1	i	i	i	-12	i	/	/
COc1cc(C(=O)Nc2ccc3c(c2)ncn3C(C)(C)C)cc(OC)c1OC	i	i	i	-9	-9.3*	75*	i
CCn1c(=O)c(C(=O)Nn2c(C)nc3ccccc3c2=O)c(O)c2ccccc21	i	i	i	-8	i	/	/
O=C(CN1CCC(NC(=O)c2ccccc2Cl)CC1)NCc1ccccc1	i	i	i	-2	i	/	/
COCCNC(=O)c1cccc(OC2CCN(Cc3ccc(F)cc3OC)CC2)c1	i	i	i	-14	i	/	/
S=c1[nH]nc(-c2ccc(Br)cc2)n1-c1ccc(Br)cc1	i	i	i	-7	-11*	75*	i
CN(C(=O)CO/N=C/c1ccc(Cl)cc1)c1ccccc1	i	i	i	-3	i	/	/
CCC(=O)Nc1ccccc1Oc1ccccc1	i	i	i	0	i	/	/
CC(O)c1nc2ccccc2n1CCCCOc1ccccc1 (stereo not given)	i	i	i	-6	i	/	/
O=C1c2cccc3cccc(c23)N1Cc1cccc(F)c1	i	i	i	-2	-14*	101*	i
CCC1Cc2c(nc(N)c3c(N)nc(N4CCCCC4)c(C#N)c23)O1 (stereo not given)	i	i	i	-3	-9.6*	97*	i
CCOc1ccc(CCNC(=O)CSc2nc3ncc(Cl)cc3[nH]2)cc1OCC	i	i	i	-4	i	/	/
C/C(=N\Nc1ccc([N+](=O)[O-])cc1[N+](=O)[O-])C(C)C(C)C (stereo not given)	i	8*	i	-8	-9.2*	93*	0.14*
SMILES	KCNQ1 pot	KCNQ1 block	KCNK9 inh	hERG protect	KCNK3 block	KCNK3 confirm	KCNK3 noninduced
Cc1ccc(OC(=O)c2cccc(S(=O)(=O)N(C)C)c2)c(-n2nc3ccccc3n2)c1	i	i	-7.1*	-6	i	118*	i
Cc1ccc(-c2csc3ncnc(N4CCN(Cc5ccccc5)CC4)c23)cc1	i	i	i	-11	-11*	119*	i
C=CCNC(=S)NC1CC(C)(C)NC(C)(C)C1	i	i	i	-6	i	/	/
CC(Oc1ccccc1)C(=O)Nc1ccc(C(N)=O)cc1 (stereo not given)	i	i	i	-1	i	/	/
CC(C)OC(=O)NCCOC(=O)Nc1cccc(Cl)c1	i	i	i	-2	i	/	/
COc1ccc(C2CC(=O)Oc3ccc(OC)cc32)cc1 (stereo not given)	/	/	/	/	i	/	/
Cc1ccc(NC(=O)C(=O)c2c(-c3ccccc3)cc3ccccn23)cc1S(=O)(=O)N1CCOCC1	i	i	i	-10	-10*	113*	i
CCOC(=O)c1ccccc1NC(=O)COC(=O)CCNS(=O)(=O)c1cccs1	/	/	/	/	i	/	/
OC1CCN(c2c3c(nc4cc(-c5cccc(F)c5)nn24)CCCC3)CC1	i	i	i	-4	-8.9*	122*	i
CCOC(=O)C1CCCN(Cc2ccc(O)c(OC)c2)C1 (stereo not given)	i	i	i	-10	i	/	/
CCOc1cc(C)c(C(C)C)cc1S(=O)(=O)N1CC(C)OC(C)C1 (stereo not given)	i	i	i	-8	i	/	/
C(=N\N1CCN(C2c3ccccc3-c3ccccc32)CC1)/c1cccnc1	i	i	i	-9	-10*	85*	i
CN(C)CCCN=Cc1c(O)n(Cc2ccccc2)c(=O)c2ccccc12	i	i	-7.2*	-11	-11*	98*	i
